Here are results for 18 molecules from PMC4294696 (Bioorganic & medicinal chemistry letters, 2014).

“Also recorded” adds a separate entry of the source.

Assay [1] addresses T1, 5-HT1AR (Homo sapiens, UniProt P08908).
T1 sequence (P08908 1-422): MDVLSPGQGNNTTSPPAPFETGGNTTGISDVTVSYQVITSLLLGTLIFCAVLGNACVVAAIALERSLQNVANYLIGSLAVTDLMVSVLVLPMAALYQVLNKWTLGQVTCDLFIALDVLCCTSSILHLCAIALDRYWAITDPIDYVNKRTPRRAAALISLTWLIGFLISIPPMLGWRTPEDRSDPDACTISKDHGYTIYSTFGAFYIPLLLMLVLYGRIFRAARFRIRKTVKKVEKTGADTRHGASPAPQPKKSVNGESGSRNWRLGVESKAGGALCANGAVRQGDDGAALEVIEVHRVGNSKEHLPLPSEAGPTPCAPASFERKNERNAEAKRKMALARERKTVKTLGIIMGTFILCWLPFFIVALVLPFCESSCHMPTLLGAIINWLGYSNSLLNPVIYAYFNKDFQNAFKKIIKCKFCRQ
As to the kind of experiment: 5-HT1AR competition binding with [3H]8-OH-DPAT.

A further assay has as its system α-1AR. As to the kind of experiment: α-1AR competition binding with [3H]-7-methoxyprazosin. As to conditions: for selectivity for 5-HT1AR over α-1AR: ratio of Ki values.
The target of assay [2] is T1, 5-HT1AR. As to the kind of experiment: Agonist-stimulated [35S]GTPγS binding in CHO-h5-HT1A cell membranes. It is filed as biochemical. Summed up:
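Membranes from CHO cells stably expressing human 5-HT1AR were used. [35S]GTPγS was added at 0.1 nM and incubation continued for 60 min at room temperature. The reaction was stopped by rapid filtration through GF/B filters, followed by three washes with ice-cold 20 mM HEPES, pH 7.4. Bound radioactivity was counted by liquid scintillation. The response was taken as binding above basal.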
(GTPγS is a poorly hydrolysed GTP analogue; its binding reports G protein activation.)

As to `COc1ccc2cccc(N3CCN(CCCCCn4ncc(=O)n(C)c4=O)CC3)c2c1` [Compound 42], the “5-HT1AR binding affinity (in words)” value at 5-HT1AR [1] is on record as “did not see considerable improvement”.
Turning to `Cn1c(=O)cnn(CCCCN2CCN(c3cccc(F)n3)CC2)c1=O` [Compound 32], the “selectivity for 5-HT1AR over α-1AR (in words)” value (“selectivity … (in words)” for short) in the assay on α-1AR was “excellent selectivity; also recorded: higher selectivity to 5-HT1AR over α-1AR in comparison to CUMI-101”. At 5-HT1AR [1], the “5-HT1AR binding affinity (in words)” value is given as “high affinity; also recorded: nanomolar affinity”. The “agonist profile as measured by GTPγS binding (in words)” value on 5-HT1AR [2] is “robust agonist profile”.
`CCOc1ccccc1N1CCN(CCCCn2ncc(=O)n(C)c2=O)CC1` [Compound 12]: the “5-HT1AR binding affinity (in words)” value at 5-HT1AR [1] is on record as “nanomolar affinity”.
For `Cn1c(=O)cnn(CCCCN2CCN(c3ccccc3S)CC2)c1=O` [Compound 31], the “selectivity for 5-HT1AR over α-1AR” value with α-1AR is reported as > 10000 times. In addition, at 5-HT1AR [1], the “5-HT1AR binding affinity (in words)” value is reported as “nanomolar affinity”.
Regarding `Cn1c(=O)cnn(CCCCN2CCN(c3ccccc3C#N)CC2)c1=O` [Compound 20], at 5-HT1AR [1], the “5-HT1AR binding affinity (in words)” value is given as “nanomolar affinity”.
For `Cn1c(=O)cnn(CCCCN2CCN(c3cccc(Br)n3)CC2)c1=O` [Compound 33], in the assay with α-1AR, the “selectivity … (in words)” value is reported as “excellent selectivity”. Moreover, the “5-HT1AR binding affinity (in words)” value on 5-HT1AR [1] was “high affinity”.
On to `Cn1c(=O)cnn(CCCCN2CCN(c3ccccn3)CC2)c1=O` [Compound 27, 4-Methyl-2-(4-(4-(pyridin-2-yl)piperazin-1-yl)butyl)-1,2,4-triazine-3,5(2H,4H)-dione], for which, in the assay with α-1AR, the “selectivity … (in words)” value is on record as “excellent selectivity”. In addition, the “5-HT1AR binding affinity (in words)” value at 5-HT1AR [1] is on record as “high affinity”.
For `Cn1c(=O)cnn(CCCCN2CCN(c3cccc(O)c3)CC2)c1=O` [Compound 25], in that order: “excellent selectivity” and “nanomolar affinity; also recorded: high affinity”.
On to `CSc1ccccc1N1CCN(CCCCn2ncc(=O)n(C)c2=O)CC1` [Compound 17], for which, on 5-HT1AR [1], the “5-HT1AR binding affinity (in words)” value was “nanomolar affinity”.
`Cn1c(=O)cnn(CCCCN2CCN(c3c(Br)cccc3C#N)CC2)c1=O` [Compound 23]: the “5-HT1AR binding affinity (in words)” value on 5-HT1AR [1] is listed as “sharp decrease in affinity”.
`Cn1c(=O)cnn(CCCCN2CCN(c3ccc(I)cc3)CC2)c1=O` [Compound 19]: the “5-HT1AR binding affinity (in words)” value on 5-HT1AR [1] is given as “sharp decrease in affinity”.
Take `COc1ccccc1N1CCN(CCCCn2ncc(=O)n(C)c2=O)CC1` [Compound 8]: at 5-HT1AR [1], the “5-HT1AR binding affinity (in words)” value was “nanomolar affinity”.
For the molecule `Cn1c(=O)cnn(CCCCN2CCN(c3ccccc3O)CC2)c1=O` [Compound 24], the “selectivity for 5-HT1AR over α-1AR” value in the assay with α-1AR is recorded as > 10,000 times. In addition, at 5-HT1AR [1], the “5-HT1AR binding affinity (in words)” value is given as “nanomolar affinity”.
As for `Cn1c(=O)cnn(CCCCN2CCN(c3ccccc3OCCCF)CC2)c1=O` [Compound 14], the “5-HT1AR binding affinity (in words)” value at 5-HT1AR [1] is “nanomolar affinity”.
For `COc1ccc(N2CCN(CCCCn3ncc(=O)n(C)c3=O)CC2)cc1` [Compound 10], the “5-HT1AR binding affinity (in words)” value on 5-HT1AR [1] is listed as “sharp decrease in affinity”.
Regarding `COc1ccc(N2CCN(CCCCn3ncc(=O)n(C)c3=O)CC2)c(OC)c1` [Compound 11], the “5-HT1AR binding affinity (in words)” value on 5-HT1AR [1] is “sharp decrease in affinity”.
As for `Cn1c(=O)cnn(CCCCN2CCN(c3ncccc3F)CC2)c1=O` [Compound 29], in the assay with α-1AR, the “selectivity … (in words)” value is “excellent selectivity”. The “5-HT1AR binding affinity (in words)” value at 5-HT1AR [1] is given as “high affinity”.
For the molecule `COc1ccccc1N1CCN(CCCCCn2ncc(=O)n(C)c2=O)CC1` [Compound 38], on 5-HT1AR [1], the “5-HT1AR binding affinity (in words)” value was “did not see considerable improvement”.
